Assay results gathered from unrelated publications.
Each line is one published result; the experiments were not run side by side.
BCHE: Cholinesterase (BCHE, Equus caballus, UniProt P81908)
MAP2K3: Dual specificity mitogen-activated protein kinase kinase 3 (MAP2K3, Homo sapiens, UniProt P46734)

C[C@]12CC[C@@H]3c4ccc(OC(=O)N(CCCl)CCCl)cc4CC[C@H]3[C@@H]1CC[C@@H]2OP(=O)(O)O — koff (Tyrosine-protein phosphatase non-receptor type 11 (PTPN11, Homo sapiens, UniProt Q06124); binding; SPR): 0.02 s⁻¹
Cc1nn(C)cc1-c1nc2c(N3CCN(Cc4ccc(Cl)cc4)CC3)c(Cl)cnc2[nH]1 — remaining binding (Mitogen-activated protein kinase kinase kinase 6 (MAP3K6, Homo sapiens, UniProt O95382); binding; competition with immobilised ligand; 1 µM): 100%
COc1cc2c(cc1OC)C(=O)N(CC1CCN(Cc3ccccc3)CC1)C2 — inhibition (BCHE; enzyme activity; inhibitor; Ellman; 1 µM): -4.8%
CCN(CC)CCCC[C@H](NC(=O)[C@H](CC(C)C)NC(=O)[C@H](C)NC(=O)[C@H](Cc1ccccc1)NC(=O)c1ccc(C(C)(C)C)cc1)C(=O)N[C@@H](CO)C(=O)OC — ΔTm (Peregrin, bromodomain (BRPF1, Homo sapiens, UniProt P55201); thermal stability; DSF; 25 µM): 0.47 °C
Nc1ccc(-c2ccccc2)c(-c2nc3ccccc3s2)c1 — inhibition (Prostaglandin G/H synthase 1 (PTGS1, Ovis aries, UniProt P05979); enzyme activity; inhibitor; absorbance; 10 µM): 59.1%
Nc1ncc(-c2nc(N3CCOCC3)nc(N3CCOCC3)n2)c(C(F)F)n1 — remaining binding (MAP2K3; binding; competition with immobilised ligand; 10 µM): 78%
COc1cc2c(cc1OC)C(=O)N(Cc1cccnc1)C2 — inhibition (BCHE; enzyme activity; inhibitor; Ellman; 1 µM): -12.2%
C#Cc1n[nH]c2c(-c3cn([C@@H](C)c4ccccn4)c(=O)[nH]c3=O)cc(F)cc12 — inhibition (BDNF/NT-3 growth factors receptor (NTRK2, Homo sapiens, UniProt Q16620); enzyme activity; inhibitor; 0.1 µM): 3.7%
COc1cccc(CN2CCC(CN3Cc4cc(OC)c(OC)cc4C3=O)CC2)n1 — inhibition (BCHE; enzyme activity; inhibitor; Ellman; 1 µM): -2%
Cn1cc(-c2cc(F)cc(N3CCn4c(cc5c4CCCC5)C3=O)c2CO)cc(Nc2ccc(N3CCN(C4COC4)CC3)cn2)c1=O — inhibition (SRSF protein kinase 2 (SRPK2, Homo sapiens, UniProt P78362); enzyme activity; inhibitor; 0.1 µM): 3%
COc1cc2c(cc1OC)C(=O)N(Cc1cnc3c(c1)OCCN3C)C2 — inhibition (BCHE; enzyme activity; inhibitor; Ellman; 1 µM): 13.6%
COc1ncccc1-c1cnn2ccc(N3CCN(C(=O)OC(C)C)CC3)nc12 — remaining binding (MAP2K3; binding; competition with immobilised ligand; 1 µM): 80%
